Data published in ChEMBL document CHEMBL4145595, “Discovery of MK-8282 as a Potent G-Protein-Coupled Receptor 119 Agonist for the Treatment of Type 2 Diabetes” (ACS Med Chem Lett, 2018).
pEC50: −log10 of the molar value. Activity calls are given as the source filed them. The rule behind the calls is not given here.

Tests used:
Mus musculus [1] = assay: Antidiabetic activity in C57Bl/6NCrl mouse assessed as reduction in glucose excursion administered via oral gavage pretreated for 30 mins followed by glucose-challenge measured 60 mins post dose by OGTT; type: functional, organism-based
Method in brief: (§1)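 Lean C57Bl/6 mice got oral vehicle or drug 30 min before the glucose challenge. Blood glucose was monitored for 60 min after oral administration and expressed as area under the curve (glucose excursion). Doses ranged from 0.03 to 30 mpk.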

[2] = Plasma clearance in monkey at 1 mg/kg, iv or 3 mg/kg, po; type: ADME, organism-based, Macaca mulatta; conditions: rhesus monkey
Method in brief: (§2)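 Monkey PK used 1 mpk IV and 3 mpk PO. Readouts were plasma clearance (mL/min/kg), Vdss (L/kg), t½ (h), oral AUC (µM·h) and bioavailability F (%).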

[3] = AUC in dog at 10 mg/kg, po; conditions: in vivo
Mus musculus [4] = assay: Antidiabetic activity in C57Bl/6NCrl mouse assessed as increase in plasma GLP1 (7 to 36) amide levels at 1 mg/kg, po administered via gavage pretreated followed by glucose-challenge measured after 10 mins in presence of sitagliptin; type: functional, organism-based
[5] = Protein binding in rat assessed as unbound fraction at 10 uM; type: ADME, cell-free; conditions: plasma
[6] = Volume of distribution at steady state in rat at 1 mg/kg, iv or 30 mg/kg, po; conditions: in vivo, read-out: Vdss
[7] = Plasma clearance in dog at 1 mg/kg, iv or 10 mg/kg, po
Rattus norvegicus [8] = assay: Oral bioavailability in rat at 30 mg/kg; conditions: in vivo
[9] = Half life in rat at 1 mg/kg, iv or 30 mg/kg, po; conditions: in vivo
Rattus norvegicus [10] = assay: AUC in rat at 30 mg/kg, po; conditions: in vivo
[11] = molecular target: T1, Glucose-dependent insulinotropic receptor (Homo sapiens, UniProt Q8TDV5); assay: (§3) Agonist activity at human GPR119 expressed in HEK293 cells assessed as increase in cAMP level after 30 mins by LANCE assay; type: functional, cell-based
T1 sequence (Q8TDV5 whole entry): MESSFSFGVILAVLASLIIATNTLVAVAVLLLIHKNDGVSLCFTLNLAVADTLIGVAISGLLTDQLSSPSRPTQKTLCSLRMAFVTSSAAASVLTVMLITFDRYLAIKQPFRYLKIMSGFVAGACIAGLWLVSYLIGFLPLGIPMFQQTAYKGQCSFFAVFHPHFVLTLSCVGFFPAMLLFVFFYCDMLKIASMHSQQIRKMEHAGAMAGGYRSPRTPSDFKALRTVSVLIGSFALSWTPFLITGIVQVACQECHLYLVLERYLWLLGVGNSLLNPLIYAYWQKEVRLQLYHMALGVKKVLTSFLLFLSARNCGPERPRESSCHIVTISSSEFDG

[12] = molecular target: T2, Glucose-dependent insulinotropic receptor (Homo sapiens) (UniProt Q8TDV5); assay: as §3; type: functional, cell-based
T2 sequence (whole entry): T1 sequence (Q8TDV5 whole entry)

Mus musculus [13] = assay: Antidiabetic activity in C57Bl/6NCrl mouse assessed as increase in plasma GLP1 (7 to 36) amide levels at 1 mg/kg, po administered via gavage pretreated followed by glucose-challenge measured after 10 mins; type: functional, organism-based
[14] = Volume of distribution at steady state in monkey at 1 mg/kg, iv or 3 mg/kg, po; type: ADME, organism-based, Macaca mulatta; conditions: rhesus monkey, in vivo, read-out: Vdss; method in brief: as §2
Mus musculus [15] = assay: Antidiabetic activity in C57Bl/6NCrl mouse assessed as reduction in glucose excursion at 1 mg/kg, po administered via gavage pretreated for 30 mins followed by glucose-challenge measured 60 mins post dose by OGTT relative to control; type: functional; design: scale not given: the % may be the effect or the level left; method in brief: as §1
Mus musculus [16] = assay: Glucose lowering effect in C57Bl/6NCrl mouse assessed as reduction in glucose level at 3 mg/kg, po administered via gavage pretreated for 30 mins followed by glucose-challenge measured after 20 mins by OGTT relative to control; type: functional; design: scale not given: the % may be the effect or the level left
Method in brief: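 Overnight-fasted mice got compound or vehicle orally at 3 to 10 mg/kg. Glucose (3 g/kg po) was given 30 min post-dose. Blood glucose was read by hand-held glucometer before dosing, before glucose and 20 min after glucose. Glucose lowering (%) = [(1 − 20 min glucose of treated / 20 min glucose of vehicle) × 100].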

Mus musculus [17] = assay: Antidiabetic activity in diet-induced obese mouse assessed as reduction in glucose excursion at 1 to 3 mg/kg, po by OGTT; type: functional, organism-based
[18] = Oral bioavailability in monkey at 3 mg/kg; type: ADME, organism-based, Macaca mulatta; conditions: rhesus monkey, in vivo; method in brief: as §2
[19] = molecular target: T3, Glucose-dependent insulinotropic receptor (Mus musculus, UniProt Q7TQP3); assay: (§4) Agonist activity at mouse GPR119 assessed as increase in cAMP level; type: functional
T3 sequence (Q7TQP3 whole entry): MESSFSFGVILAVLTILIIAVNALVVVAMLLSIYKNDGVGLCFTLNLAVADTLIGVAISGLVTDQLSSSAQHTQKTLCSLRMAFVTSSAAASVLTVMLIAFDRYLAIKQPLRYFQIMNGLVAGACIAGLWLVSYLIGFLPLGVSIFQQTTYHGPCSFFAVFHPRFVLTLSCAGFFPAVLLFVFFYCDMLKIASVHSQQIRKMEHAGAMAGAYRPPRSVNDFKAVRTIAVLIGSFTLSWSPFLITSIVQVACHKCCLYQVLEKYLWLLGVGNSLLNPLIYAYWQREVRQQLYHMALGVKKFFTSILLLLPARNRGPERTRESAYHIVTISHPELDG

[20] = molecular target: T4, Glucose-dependent insulinotropic receptor (Mus musculus) (UniProt Q7TQP3); assay: as §4; type: functional
T4 sequence (whole entry): T3 sequence (Q7TQP3 whole entry)

Mus musculus [21] = assay: Antidiabetic activity in C57Bl/6NCrl mouse assessed as reduction in glucose excursion at 0.3 mg/kg, po administered via gavage pretreated for 30 mins followed by glucose-challenge measured 60 mins post dose by OGTT relative to control; type: functional; design: scale not given: the % may be the effect or the level left; method in brief: as §1
Mus musculus [22] = assay: Glucose lowering effect in po dosed GPR119 deficient mouse assessed as reduction in glucose level by OGTT; type: functional, organism-based
[23] = AUC in monkey at 3 mg/kg, po; type: ADME, organism-based, Macaca mulatta; conditions: rhesus monkey, in vivo; method in brief: as §2
Mus musculus [24] = assay: Antidiabetic activity in C57Bl/6NCrl mouse assessed as reduction in glucose excursion at 0.03 mg/kg, po administered via gavage pretreated for 30 mins followed by glucose-challenge measured 60 mins post dose by OGTT relative to control; type: functional; design: scale not given: the % may be the effect or the level left; method in brief: as §1
Mus musculus [25] = assay: Antidiabetic activity in C57Bl/6NCrl mouse assessed as reduction in glucose excursion at 0.1 mg/kg, po administered via gavage pretreated for 30 mins followed by glucose-challenge measured 60 mins post dose by OGTT relative to control; type: functional; design: scale not given: the % may be the effect or the level left; method in brief: as §1
Mus musculus [26] = assay: Antidiabetic activity in C57Bl/6NCrl mouse assessed as maximum plasma concentration required for reduction in glucose excursion at 0.3 mg/kg, po administered via gavage pretreated for 30 mins followed by glucose-challenge measured 60 mins post dose by OGTT; type: functional, organism-based; design: dose 0.3 mg/kg
Method in brief: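 Lean C57Bl/6 mice were dosed orally 30 min before the glucose challenge (oGTT, glucose followed for 60 min). Plasma Cmax was taken at t = 1 h after the 0.3 mPk dose.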

[27] = Volume of distribution at steady state in dog at 1 mg/kg, iv or 10 mg/kg, po; conditions: in vivo, read-out: Vdss
Mus musculus [28] = assay: Antidiabetic activity in lepr db/db mouse assessed as reduction in glucose excursion at 10 mg/kg, po by OGTT; type: functional, organism-based
Rattus norvegicus [29] = assay: Antidiabetic activity in Sprague-Dawley rat assessed as reduction in glucose excursion at 3 mg/kg, po pretreated followed by glucose challenge measured after 10 to 30 mins in presence of sitagliptin by OGTT; type: functional, organism-based
Method in brief: (§5)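 Sprague-Dawley rats underwent an oral glucose tolerance test with glucose excursion measured. Sitagliptin was dosed at 1 mpk and agonist at 3 mpk, alone or co-administered.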

Mus musculus [30] = assay: Antidiabetic activity in C57Bl/6NCrl mouse assessed as reduction in glucose excursion at 1 to 30 mg/kg, po administered via gavage pretreated for 30 mins followed by glucose-challenge measured 60 mins post dose by OGTT relative to control; type: functional; design: scale not given: the % may be the effect or the level left; method in brief: as §1
[31] = Half life in dog at 1 mg/kg, iv or 10 mg/kg, po; conditions: in vivo
Rattus norvegicus [32] = assay: Antidiabetic activity in Sprague-Dawley rat assessed as reduction in glucose excursion at 3 mg/kg, po pretreated followed by glucose challenge measured after 10 to 30 mins by OGTT; type: functional, organism-based; method in brief: as §5
[33] = Half life in monkey at 1 mg/kg, iv or 3 mg/kg, po; type: ADME, organism-based, Macaca mulatta; conditions: rhesus monkey, in vivo; method in brief: as §2

- clearance [2]: 3.1 mL/min/kg
- AUC [3]: 131 µM·h
- Fu [5]: 1%
- Vd [6]: 5.8 L/kg
- clearance [7]: 0.77 mL/min/kg
- F (Rattus norvegicus [8]): 35%
- half-life [9]: 8.8 h
- AUC (Rattus norvegicus [10]): 63 µM·h
- pEC50 [11]: 8.00
- %max [12]: 92%
- Vd [14]: 2.6 L/kg
- bioavailability [18]: 38%
- pEC50 [19]: 7.24
- %max [20]: 99%
- AUC [23]: 13 µM·h
- Vd [27]: 4.4 L/kg
- half-life [31]: 70 h
- half-life [33]: 12 h
SMILES: CC1(OC(=O)N2C[C@H]3COC[C@@H](C2)[C@@H]3Oc2ncnc(Nc3ccc(C#N)cc3Cl)c2F)CC1
- Activity (Mus musculus [1]): Dose-dependent effect
- Activity (Mus musculus [4]): Active
- Activity (Mus musculus [13]): Active
- Activity (Mus musculus [15]): 49%
- Activity (Mus musculus [16]): 29%
- Activity (Mus musculus [17]): Active
- Activity (Mus musculus [21]): 46%
- Activity (Mus musculus [22]): inactive
- Activity (Mus musculus [24]): 21%
- Activity (Mus musculus [25]): 23%
- Cmax (Mus musculus [26]): 60 nM
- Activity (Mus musculus [28]): Active
- Activity (Rattus norvegicus [29]): Active
- Activity (Mus musculus [30]): 50%
- Activity (Rattus norvegicus [32]): Active
